Columns and labels:
[1] = target: Sodium- and chloride-dependent GABA transporter 1 (Mus musculus) (UniProt P31648); assay: Inhibition of mouse GAT1 expressed in HEK293 cells assessed as remaining [3H]GABA uptake at 1 mM by [3H]GABA uptake assay; assay type: cell-based
Procedure, shortened: (§1)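 Radioactive [3H]GABA uptake run in HEK293 cells expressing mGAT1–4 with 1 mM test substance. Readout is % remaining uptake relative to an inhibitor-free control.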

[2] = target: T1, GABA transporter 2 (Mus musculus) (UniProt P31651); assay: Inhibition of mouse GAT2 expressed in HEK293 cells assessed as remaining [3H]GABA uptake at 1 mM by [3H]GABA uptake assay; assay type: cell-based; procedure, shortened: as §1
T1 sequence (whole entry): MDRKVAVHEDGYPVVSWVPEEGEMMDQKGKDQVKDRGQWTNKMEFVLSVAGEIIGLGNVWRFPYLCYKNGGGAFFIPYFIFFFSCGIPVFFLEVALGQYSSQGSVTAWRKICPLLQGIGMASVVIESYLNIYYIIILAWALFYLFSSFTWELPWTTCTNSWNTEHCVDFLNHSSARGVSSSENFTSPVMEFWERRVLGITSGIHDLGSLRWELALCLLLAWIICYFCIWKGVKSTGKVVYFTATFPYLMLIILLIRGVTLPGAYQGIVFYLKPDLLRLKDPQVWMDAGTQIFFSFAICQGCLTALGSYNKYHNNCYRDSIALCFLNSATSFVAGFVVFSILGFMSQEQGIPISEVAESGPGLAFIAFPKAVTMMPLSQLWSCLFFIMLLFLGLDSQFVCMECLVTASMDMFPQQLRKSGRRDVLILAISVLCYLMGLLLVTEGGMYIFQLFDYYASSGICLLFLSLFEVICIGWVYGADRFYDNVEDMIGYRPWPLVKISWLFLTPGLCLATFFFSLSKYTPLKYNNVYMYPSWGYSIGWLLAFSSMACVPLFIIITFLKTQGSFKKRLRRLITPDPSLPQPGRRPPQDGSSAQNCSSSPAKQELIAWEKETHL

GABA transporter 3 = target: T2, GABA transporter 3 (Mus musculus, UniProt P31649); assay: Inhibition of mouse GAT3 expressed in HEK293 cells by [3H]GABA uptake assay; assay type: cell-based
T2 sequence (P31649 whole entry): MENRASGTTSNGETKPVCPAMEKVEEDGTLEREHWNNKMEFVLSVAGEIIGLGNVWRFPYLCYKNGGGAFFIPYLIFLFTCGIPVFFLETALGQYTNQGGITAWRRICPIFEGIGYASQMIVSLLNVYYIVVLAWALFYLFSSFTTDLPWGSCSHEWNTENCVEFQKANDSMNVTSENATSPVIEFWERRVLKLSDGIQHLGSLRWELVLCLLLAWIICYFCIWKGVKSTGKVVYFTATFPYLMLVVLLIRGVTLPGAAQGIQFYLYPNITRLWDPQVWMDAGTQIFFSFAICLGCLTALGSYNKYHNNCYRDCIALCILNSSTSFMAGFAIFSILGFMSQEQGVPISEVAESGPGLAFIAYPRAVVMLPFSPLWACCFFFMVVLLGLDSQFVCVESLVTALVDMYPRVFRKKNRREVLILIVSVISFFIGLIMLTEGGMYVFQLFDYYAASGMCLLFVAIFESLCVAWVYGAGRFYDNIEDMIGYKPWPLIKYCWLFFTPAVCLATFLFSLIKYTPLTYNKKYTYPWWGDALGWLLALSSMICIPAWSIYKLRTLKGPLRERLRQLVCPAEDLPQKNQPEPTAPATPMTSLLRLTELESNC

[3] = target: T3, GABA transporter 4 (Mus musculus) (UniProt P31650); assay: Inhibition of mouse GAT4 expressed in HEK293 cells assessed as remaining [3H]GABA uptake at 1 mM by [3H]GABA uptake assay; assay type: cell-based; procedure, shortened: as §1
T3 sequence (whole entry): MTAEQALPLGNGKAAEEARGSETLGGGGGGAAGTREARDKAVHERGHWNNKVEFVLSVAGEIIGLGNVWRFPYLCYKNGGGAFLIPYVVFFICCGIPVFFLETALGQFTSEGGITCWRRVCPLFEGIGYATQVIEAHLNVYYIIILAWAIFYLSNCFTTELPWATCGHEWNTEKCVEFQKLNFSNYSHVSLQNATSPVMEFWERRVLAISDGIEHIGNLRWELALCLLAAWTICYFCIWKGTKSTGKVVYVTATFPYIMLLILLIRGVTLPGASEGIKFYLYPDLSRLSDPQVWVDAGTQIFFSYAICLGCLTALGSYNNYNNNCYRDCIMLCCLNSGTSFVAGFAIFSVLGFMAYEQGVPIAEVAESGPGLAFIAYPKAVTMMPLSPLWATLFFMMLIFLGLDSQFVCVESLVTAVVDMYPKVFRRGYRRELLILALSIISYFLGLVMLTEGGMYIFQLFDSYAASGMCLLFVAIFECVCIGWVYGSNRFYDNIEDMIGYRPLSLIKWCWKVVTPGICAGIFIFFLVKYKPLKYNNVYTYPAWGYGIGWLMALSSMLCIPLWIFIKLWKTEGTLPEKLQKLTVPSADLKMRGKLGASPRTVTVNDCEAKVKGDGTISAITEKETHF

[4] = target: T4, Sodium- and chloride-dependent GABA transporter 1 (Mus musculus, UniProt P31648); assay: Inhibition of mouse GAT1 expressed in HEK293 cells by [3H]GABA uptake assay; assay type: cell-based
GABA transporter 2 = target: T5, GABA transporter 2 (Mus musculus, UniProt P31651); assay: Inhibition of mouse GAT2 expressed in HEK293 cells by [3H]GABA uptake assay; assay type: cell-based
T5 sequence (P31651 whole entry): T1 sequence (whole entry)
Procedure, shortened: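 [3H]GABA uptake inhibition in HEK293 cells expressing mGAT1–4 or hGAT-1, reported as pIC50 (mean ± SEM, n = 3 independent experiments). The hGAT-1 assay matched the mGAT1 assay except that HEK293 […] expressing hGAT-1 was used.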

GABA transporter 4 = target: T6, GABA transporter 4 (Mus musculus, UniProt P31650); assay: Inhibition of mouse GAT4 expressed in HEK293 cells by [3H]GABA uptake assay; assay type: cell-based
T6 sequence (P31650 whole entry): T3 sequence (whole entry)

[5] = target: T7, Sodium- and chloride-dependent GABA transporter 1 (Homo sapiens, UniProt P30531); assay: Binding affinity to human GAT1 expressed in HEK293 cells using NO71156 as unlabelled marker by LC-ESI-MS-MS based competitive MS binding assay; assay type: cell-based
Procedure, shortened: (§2)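 Competitive MS Binding Assay using membrane preparations from HEK293 cells expressing the transporter. hGAT-1 membranes were prepared the same way as mGAT1 membranes. Affinity reported as pKi ± SEM from three independent experiments.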

[6] = target: T4, Sodium- and chloride-dependent GABA transporter 1; assay: Binding affinity to mouse GAT1 expressed in HEK293 cells using NO71156 as unlabelled marker by LC-ESI-MS-MS based competitive MS binding assay; assay type: cell-based; procedure, shortened: as §2
[7] = target: T8, GABA transporter 3 (Mus musculus) (UniProt P31649); assay: Inhibition of mouse GAT3 expressed in HEK293 cells assessed as remaining [3H]GABA uptake at 1 mM by [3H]GABA uptake assay; assay type: cell-based; procedure, shortened: as §1
T8 sequence (whole entry): T2 sequence (P31649 whole entry)

[8] = target: T7, Sodium- and chloride-dependent GABA transporter 1; assay: Inhibition of human GAT1 expressed in HEK293 cells by [3H]GABA uptake assay; assay type: cell-based
[9] = target: T1, GABA transporter 2 (Mus musculus); assay: Inhibition of mouse GAT2 expressed in HEK293 cells assessed as remaining [3H]GABA uptake at 100 uM by [3H]GABA uptake assay; assay type: cell-based
Procedure, shortened: (§3)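 Transfected HEK293 cells (mGAT1–4) tested for [3H]GABA uptake at 100 µM test substance. Remaining uptake is expressed against a control without inhibitor.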

[10] = target: T8, GABA transporter 3 (Mus musculus); assay: Inhibition of mouse GAT3 expressed in HEK293 cells assessed as remaining [3H]GABA uptake at 100 uM by [3H]GABA uptake assay; assay type: cell-based; procedure, shortened: as §3
[11] = target: T3, GABA transporter 4 (Mus musculus); assay: Inhibition of mouse GAT4 expressed in HEK293 cells assessed as remaining [3H]GABA uptake at 100 uM by [3H]GABA uptake assay; assay type: cell-based; procedure, shortened: as §3
Mus musculus = organism: Mus musculus; assay: Selectivity for mouse GAT1 over mouse GAT4
[12] = target: Sodium- and chloride-dependent GABA transporter 1 (Mus musculus) (UniProt P31648); assay: Inhibition of mouse GAT1 expressed in HEK293 cells assessed as remaining [3H]GABA uptake at 100 uM by [3H]GABA uptake assay; assay type: cell-based; procedure, shortened: as §3

T7 sequence (P30531 whole entry): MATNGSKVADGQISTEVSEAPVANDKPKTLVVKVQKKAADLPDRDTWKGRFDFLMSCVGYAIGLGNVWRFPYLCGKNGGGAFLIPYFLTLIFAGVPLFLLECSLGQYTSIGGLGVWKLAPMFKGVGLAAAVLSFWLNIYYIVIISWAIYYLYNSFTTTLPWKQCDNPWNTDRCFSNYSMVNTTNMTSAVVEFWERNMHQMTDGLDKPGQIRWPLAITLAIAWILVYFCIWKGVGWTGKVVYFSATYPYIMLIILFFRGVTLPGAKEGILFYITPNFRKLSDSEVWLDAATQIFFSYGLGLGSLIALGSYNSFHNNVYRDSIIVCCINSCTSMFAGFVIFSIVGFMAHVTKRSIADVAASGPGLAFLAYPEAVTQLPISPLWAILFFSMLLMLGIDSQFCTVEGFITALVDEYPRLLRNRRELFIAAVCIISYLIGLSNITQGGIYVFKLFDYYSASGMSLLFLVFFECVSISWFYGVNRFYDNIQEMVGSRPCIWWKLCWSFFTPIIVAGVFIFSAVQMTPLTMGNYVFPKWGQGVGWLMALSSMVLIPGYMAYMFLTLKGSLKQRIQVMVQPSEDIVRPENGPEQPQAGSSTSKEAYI

SMILES	Activity [2]	IC50 (GABA transporter 3)	IC50 [4]	IC50 (GABA transporter 4)	Ki [6]	Activity [9]	further results
Cc1ccsc1C(=CCCN1CCC[C@@H]1[C@@H](N)C(=O)O)c1sccc1C (racemic)	–	30.2 µM	14.1 µM	31.6 µM	17.4 µM	–	IC50 (GABA transporter 2): 42.7 µM; Ki [5]: 20.4 µM
CC(C)(C(=O)O)[C@H]1CCCN1 (racemic)	108%	–	–	–	–	–	Activity [1]: 83%; Activity [7]: 93%; Activity [3]: 95%
O=C(O)[C@H](O)[C@H]1CCCN1CCC=C(c1ccccc1)c1ccccc1 (racemic)	–	–	25.1 µM	–	3.89 µM	89%	IC50 [8]: 13.8 µM; Ki [5]: 3.98 µM; Activity [10]: 97%; Activity [11]: 59%
Cc1ccsc1C(=CCCN1CCC[C@@H]1[C@H](O)C(=O)O)c1sccc1C (racemic)	–	42.7 µM	2.14 µM	–	0.102 µM	58%	IC50 [8]: 0.724 µM; Ki [5]: 0.0661 µM; Selectivity ratio (Mus musculus): > 47; Activity [11]: 59%
Cc1ccsc1C(=CCCN1CCC[C@@H]1[C@@H](O)C(=O)O)c1sccc1C (racemic)	–	–	3.39 µM	–	1.07 µM	63%	IC50 [8]: 4.17 µM; Ki [5]: 1.1 µM; Selectivity ratio (Mus musculus): > 29; Activity [10]: 90%; Activity [11]: 74%
O=C(O)C1([C@H]2CCCN2)CCC1 (racemic)	91%	–	–	–	–	–	Activity [1]: 92%; Activity [7]: 73%; Activity [3]: 110%
N[C@@H](C(=O)O)[C@H]1CCCN1 (racemic)	–	26.9 µM	123 µM	21.4 µM	–	–	IC50 (GABA transporter 2): 158 µM
O=C(O)[C@@H](O)[C@H]1CCCN1CCC=C(c1ccccc1)c1ccccc1 (racemic)	–	100 µM	2.29 µM	–	0.145 µM	60%	IC50 [8]: 1.91 µM; Ki [5]: 0.214 µM; Activity [11]: 55%
COc1ccc(C(OCCN2CCC[C@@H]2[C@H](O)C(=O)O)(c2ccc(OC)cc2)c2ccc(OC)cc2)cc1 (racemic)	–	–	–	6.61 µM	–	64%	Activity [12]: 80%; Activity [10]: 70%
CCC(C(=O)O)[C@H]1CCCN1 (mixture of isomers)	82%	–	–	–	–	–	Activity [1]: 78%; Activity [7]: 78%; Activity [3]: 95%
COc1ccc(C(OCCN2CCC[C@@H]2[C@@H](O)C(=O)O)(c2ccc(OC)cc2)c2ccc(OC)cc2)cc1 (racemic)	–	17 µM	–	5.75 µM	–	56%	Activity [12]: 68%

The next lines start with results.

Activity [2]	IC50 (GABA transporter 3)	IC50 [4]	IC50 (GABA transporter 4)	Ki [6]	Activity [9]	SMILES	further results
95%	269 µM	–	–	–	–	O=C(O)[C@@H](O)[C@H]1CCCN1 (racemic)	Activity [1]: 53%; Activity [3]: 61%
–	11.5 µM	49 µM	17.4 µM	–	66%	N[C@@H](C(=O)O)[C@H]1CCCN1CCC=C(c1ccccc1)c1ccccc1 (racemic)	–
81%	339 µM	240 µM	1120 µM	–	–	O=C(O)C[C@H]1CCCN1	–
52%	–	–	372 µM	–	–	N[C@H](C(=O)O)[C@H]1CCCN1 (racemic)	Activity [1]: 1%; Activity [7]: 59%
–	–	100 µM	100 µM	37.2 µM	–	Cc1ccsc1C(=CCCN1CCC[C@@H]1[C@H](N)C(=O)O)c1sccc1C (racemic)	IC50 (GABA transporter 2): 100 µM; Ki [5]: 19.1 µM; Activity [10]: 63%
59%	309 µM	–	339 µM	–	–	CC(C(=O)O)[C@H]1CCCN1 (mixture of isomers)	Activity [1]: 83%
–	–	34.7 µM	–	–	61%	N[C@H](C(=O)O)[C@H]1CCCN1CCC=C(c1ccccc1)c1ccccc1 (racemic)	Activity [10]: 71%; Activity [11]: 83%
77%	141 µM	407 µM	309 µM	–	–	O=C(O)C[C@@H]1CCCN1	–
–	36.3 µM	1000 µM	14.1 µM	–	–	O=C(O)[C@H](O)[C@H]1CCCN1 (racemic)	IC50 (GABA transporter 2): 170 µM; Selectivity ratio (Mus musculus): > 71
–	–	–	–	0.0372 µM	–	Cc1ccsc1C(=CCCN1CCC[C@@H](C(=O)O)C1)c1sccc1C [TIAGABINE]	–

Source: ChEMBL document CHEMBL3396951, “Design, synthesis and SAR studies of GABA uptake inhibitors derived from 2-substituted pyrrolidine-2-yl-acetic acids” (Bioorg Med Chem, 2015)
